# In ChEMBL document CHEMBL1140172, “5-N-methylated quindoline derivatives as telomeric g-quadruplex stabilizing ligands: effects of 5-N positive charge on quadruplex binding affinity and cell proliferation” (J Med Chem, 2008):
# The source made the active and inactive calls. The rule behind the calls is not given here.
# What was measured:
# [1] = Binding affinity to synthetic HTG21 telomere assessed as change in G-qudraplex DNA melting temperature at 1 uM by FRET method
# [2] = Inhibition of amplification of synthetic HTG21 telomere assessed as G-quadruplex stabilization by PCR
# Outline: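 PCR stop assay with HTG21 and its partial complementary oligonucleotide (10 pmol each), 0.16 mM dNTP, 2.5 U Taq and test compound. Program: 94 °C for 3 min, then 30 cycles of 94/58/72 °C for 30 s each. Products run on 15% native PAGE and silver stained. IC50 taken from band optical density as 50% inhibition of PCR.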
# [3] = target: Telomerase reverse transcriptase (Homo sapiens, UniProt O14746); assay: Inhibition of telomerase in human MCF7 cells by cell-free telomerase repeat amplification protocol assay
# Outline: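 Modified TRAP using 100 ng of MCF-7 extract in 20 mM Tris-HCl pH 8.0 with 63 mM KCl, 1.5 mM MgCl2, 1 mM EGTA, 50 µM dNTPs, primers TSG4/TS/CXext/NT and a TSNT internal control. Compound or water added, 30 min elongation at 30 °C, then 30 PCR cycles. Read-out by 10% native PAGE with silver stain; TelIC50 from band optical density.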
# [4] = Binding affinity to synthetic HTG21 telomere assessed as conversion of preformed hybrid-type G-quadruplex to antiparallel G-quadruplex structure at 5 uM in presence of K+ ions by CD spectroscopy
# Outline: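 CD on HTG21 at 5 µM strand in 10 mM Tris-HCl pH 7.4 with 100 mM KCl. Sample heated to 95 °C for 5 min, slowly cooled, held at 4 °C overnight. Titrated with 0–5 mol equiv compound. Scans from 230–450 nm at 25 °C, buffer baseline subtracted, at least three scans averaged.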
# CA46 [5] = assay: Growth inhibition in human CA46 cells at 0.06 uM after 12 days; type: functional, cell-based
# Outline: (§1)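 Long-term culture: 1.0 × 10^5 cells per flask with ligand at 0.03 or 0.06 µM, or 0.1% DMSO. Every 4 days cells were counted and reseeded at 1.0 × 10^5 with fresh treatment, for 16 days. Each point done three times.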
# HL-60 [6] = assay: Cytotoxicity against human HL60 cell after 48 hrs by MTT assay; type: functional, cell-based; details: HL-60, 48 h
# Outline: (§2)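 MTT assay: cells seeded at 1.0 × 10^3 per well in RPMI-1640 with 10% FBS and exposed to a range of ligand concentrations for 48 h at 37 °C, 5% CO2. MTT added for 4 h, formazan dissolved in DMSO, OD read at 570 nm. Each dose run in triplicate; IC50 from mean OD versus concentration curves.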
# HL-60 [7] = assay: Growth inhibition in human HL60 cells assessed as increase in population doubling time at 0.03 uM; type: functional, cell-based
# Outline: as §1
# HL-60 [8] = assay: Decrease in telomere length in human HL60 cells at 0.03 uM after 16 days by telomeric restriction fragment length assay; type: functional, cell-based
# Outline: (§3)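 Cells were reseeded every 4 days with continuous compound or 0.1% DMSO for 16 days. Genomic DNA was cut with HinfI/RsaI and run on 0.8% agarose. It was then Southern blotted and probed with a DIG-labelled telomeric repeat probe, detected by anti-DIG alkaline phosphatase chemiluminescence to give TRF length.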
# [9] = Binding affinity to synthetic [d(T2AG3)] oligonucleotide by NMR spectroscopy
# Outline: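 1H NMR titration at 25 °C of HPLC-purified d(T2AG3) at 0.5 mM in 90% H2O/10% D2O with 150 mM KCl and 25 mM potassium phosphate pH 7.0. Watergate water suppression; imino proton shifts monitored.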
# HL-60 [10] = assay: Decrease in telomere length in human HL60 cells at 0.06 uM after 16 days by telomeric restriction fragment length assay; type: functional, cell-based
# Outline: as §3
# [11] = Binding affinity to synthetic [d(T2AG3)] oligonucleotide assessed as increase in DNA melting temperature by NMR spectroscopy
# Outline: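 1H NMR thermal denaturation of d(T2AG3) at 0.5 mM in 90% H2O/10% D2O with 150 mM KCl and 25 mM potassium phosphate pH 7.0. Spectra recorded every 5 °C from 25–90 °C after 15 min equilibration at each step, Watergate water suppression.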
# HL-60 [12] = assay: Induction of senescence in human HL60 cells at 0.06 uM administered continuously for 16 days by senescence-associated beta-galactosidase assay; type: functional, cell-based
# Outline: (§4)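 Cells were treated continuously with 0.06 µM ligand or 0.1% DMSO for 16 days. They were fixed in 2% formaldehyde/0.2% glutaraldehyde for 15 min at room temperature, washed in PBS, and stained overnight at 37 °C with 1 mg/mL X-Gal stain solution.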
# HL-60 [13] = assay: Growth inhibition in human HL60 cells at 0.06 uM after 12 days; type: functional, cell-based
# Outline: as §1
# CA46 [14] = assay: Decrease in telomere length in human CA46 cells at 0.06 uM after 16 days by telomeric restriction fragment length assay; type: functional, cell-based
# Outline: as §3
# CA46 [15] = assay: Cytotoxicity against human CA46 cell after 48 hrs by MTT assay; type: functional, cell-based; details: CA46, 48 h
# Outline: as §2
# CA46 [16] = assay: Induction of senescence in human CA46 cells at 0.06 uM administered continuously for 16 days by senescence-associated beta-galactosidase assay; type: functional, cell-based
# Outline: as §4
# CA46 [17] = assay: Growth inhibition in human CA46 cells assessed as increase in population doubling time at 0.03 uM; type: functional, cell-based
# Outline: as §1
# [18] = Binding affinity to synthetic HT7 oligonucleotide by competition dialysis method
# Outline: (§5)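 Competition dialysis, Tris-HCl 10 mM pH 7.4 with 100 mM NaCl. Each nucleic acid (0.5 mL, 45 µM monomeric unit) in a 1000 MWCO dialysis unit, all dialyzed together against a common ligand solution for 24 h at room temperature. DNA samples brought to 1% SDS. Total ligand in each tube and free ligand in dialysate read by absorbance (425 or 415 nm). Bound = total − free.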
# [19] = Binding affinity to synthetic Pu27 oligonucleotide by competition dialysis method
# Outline: as §5
# [20] = Binding affinity to synthetic HTG21 telomere by competition dialysis method
# Outline: as §5
# Telomerase reverse transcriptase, sequence (O14746 whole entry): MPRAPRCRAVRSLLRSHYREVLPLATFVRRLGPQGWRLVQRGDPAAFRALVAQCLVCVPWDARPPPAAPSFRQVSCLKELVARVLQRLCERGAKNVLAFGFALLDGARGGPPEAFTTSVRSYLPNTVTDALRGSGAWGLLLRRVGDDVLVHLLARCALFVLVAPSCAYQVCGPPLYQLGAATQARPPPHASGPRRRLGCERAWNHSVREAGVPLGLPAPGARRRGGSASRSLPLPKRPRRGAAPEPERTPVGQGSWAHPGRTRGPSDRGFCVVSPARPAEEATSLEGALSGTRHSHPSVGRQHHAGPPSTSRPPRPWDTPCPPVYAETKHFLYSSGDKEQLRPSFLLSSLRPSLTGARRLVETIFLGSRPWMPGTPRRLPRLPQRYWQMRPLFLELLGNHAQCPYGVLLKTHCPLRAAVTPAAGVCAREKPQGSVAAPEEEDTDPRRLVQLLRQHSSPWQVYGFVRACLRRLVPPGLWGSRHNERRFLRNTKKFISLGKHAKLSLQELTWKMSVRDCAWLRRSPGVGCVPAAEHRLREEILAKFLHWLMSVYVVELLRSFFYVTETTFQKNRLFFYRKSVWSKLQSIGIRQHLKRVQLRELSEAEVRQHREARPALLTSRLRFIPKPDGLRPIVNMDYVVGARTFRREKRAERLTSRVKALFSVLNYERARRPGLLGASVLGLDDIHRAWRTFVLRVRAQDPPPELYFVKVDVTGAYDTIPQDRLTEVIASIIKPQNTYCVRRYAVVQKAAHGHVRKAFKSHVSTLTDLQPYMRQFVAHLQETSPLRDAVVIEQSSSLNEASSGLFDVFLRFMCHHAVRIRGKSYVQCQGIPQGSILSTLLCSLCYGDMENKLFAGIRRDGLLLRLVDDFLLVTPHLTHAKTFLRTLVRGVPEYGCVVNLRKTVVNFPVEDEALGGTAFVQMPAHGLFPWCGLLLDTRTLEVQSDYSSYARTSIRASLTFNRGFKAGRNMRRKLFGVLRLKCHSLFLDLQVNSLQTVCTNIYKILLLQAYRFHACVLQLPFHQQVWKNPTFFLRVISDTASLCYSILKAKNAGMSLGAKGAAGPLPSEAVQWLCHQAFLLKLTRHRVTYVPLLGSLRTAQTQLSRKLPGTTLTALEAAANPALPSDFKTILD
Compound,ΔTm [1] [°C],IC50 [2] [µM],IC50 [3] [µM],Activity [4],further results
CN(C)CCCNc1c2ccccc2nc2c1[nH]c1ccccc12,9,> 20,0.63,,
CN(C)CCNc1c2ccccc2[n+](C)c2c1oc1ccccc12,11,11.5,,Active,
CN(C)CCCNc1c2ccccc2[n+](C)c2c1[nH]c1ccc(F)cc12,14,8,0.31,Active,Activity (CA46 [5]): Active; IC50 (HL-60 [6]): 1.21 µM; Activity (HL-60 [7]): Active; Activity (HL-60 [8]): Active; Activity [9]: Active; Activity (HL-60 [10]): Active; ΔTm [11]: 25 °C; Activity (HL-60 [12]): Active; Activity (HL-60 [13]): Active; Activity (CA46 [14]): Active; IC50 (CA46 [15]): 1.36 µM; Activity (CA46 [16]): Active; Activity (CA46 [17]): Active
C[n+]1c2ccccc2c(NCCN2CCOCC2)c2oc3ccccc3c21,9,> 20,,Active,
CCN(CC)CCCNc1c2ccccc2[n+](C)c2c1[nH]c1c(F)cc(F)cc12,15,5.5,0.27,Active,
C[n+]1c2ccccc2c(NCCO)c2oc3ccccc3c21,4,> 20,,Active,
CN(C)CCNc1c2ccccc2[n+](C)c2c1[nH]c1c(F)cc(F)cc12,11,> 20,,Active,
C[n+]1c2ccccc2c(NCCCN2CCOCC2)c2oc3ccccc3c21,13,18,,Active,
CN(C)CCCNc1c2ccccc2[n+](C)c2c1[nH]c1c(F)cc(F)cc12,15,9,0.4,Active,
CN(C)CCCNc1c2ccccc2[n+](C)c2c1oc1ccccc12,14,6.1,0.37,Active,
C[n+]1c2ccccc2c(NCCCO)c2oc3ccccc3c21,10,> 20,,Active,

# Second part, led by results:
ΔTm [1] [°C],IC50 [2] [µM],IC50 [3] [µM],Activity [4],Compound,further results
15,5.7,,Active,CCN(CC)CCCNc1c2ccccc2[n+](C)c2c1oc1ccccc12,
10,> 20,,Active,C[n+]1c2ccccc2c(NCCN2CCOCC2)c2[nH]c3ccccc3c21,
12,13,,Active,CCN(CC)CCNc1c2ccccc2[n+](C)c2c1oc1ccccc12,
5,> 20,,Active,C[n+]1c2ccccc2c(NCCO)c2[nH]c3ccccc3c21,
12,18,,Active,CCN(CC)CCNc1c2ccccc2[n+](C)c2c1[nH]c1ccc(F)cc12,
12,12,,Active,CCN(CC)CCNc1c2ccccc2[n+](C)c2c1[nH]c1ccccc12,
18,5,0.2,Active,CCN(CC)CCCNc1c2ccccc2[n+](C)c2c1[nH]c1ccc(F)cc12,
14,13,,Active,CN(C)CCNc1c2ccccc2[n+](C)c2c1[nH]c1ccc(F)cc12,
7,> 20,,Active,C[n+]1c2ccccc2c(NCCCO)c2[nH]c3ccccc3c21,
13,10.3,,Active,CN(C)CCNc1c2ccccc2[n+](C)c2c1[nH]c1ccccc12,
11,15,,Active,CCN(CC)CCNc1c2ccccc2[n+](C)c2c1[nH]c1c(F)cc(F)cc12,
19,5.1,0.16,Active,CCN(CC)CCCNc1c2ccccc2[n+](C)c2c1[nH]c1ccccc12,
12,> 20,,Active,C[n+]1c2ccccc2c(NCCCN2CCOCC2)c2[nH]c3ccccc3c21,
17,4.5,0.22,Active,CN(C)CCCNc1c2ccccc2[n+](C)c2c1[nH]c1ccccc12,Activity [18]: Active; Activity [19]: Active; Activity [20]: Active
